Measurements reported in ChEMBL document CHEMBL1124180, “Asymmetric synthesis and properties of the enantiomers of the antibacterial agent 7-(3-aminopyrrolidin-1-yl)-1-(2,4-difluorophenyl)-1,4-dihydro-6- fluoro-4-oxo-1,8-naphthyridine-3-carboxylic acid hydrochloride” (J Med Chem, 1988).
Values after ≈ are worked out from the molar mass of the structure shown.

Columns and labels:
Assay type in all cases: functional
Prevotella bivia = assay: In vitro activity against Bacteroides bivius(B 6140)
Method in brief: (§1)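 MIC determined under anaerobic conditions on Wilkins-Chalgren agar.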

Prevotella disiens = assay: In vitro activity against Bacteroides disiens (ATCC 29426); method in brief: as §1
Phocaeicola vulgatus [1] = assay: In vitro activity against Bacteroides vulgatus(792); method in brief: as §1
Phocaeicola vulgatus [2] = assay: In vitro activity against Bacteroides vulgatus(SFBC 2375); method in brief: as §1
Bacteroides fragilis [3] = assay: In vitro activity against Bacteroides fragilis (105AT25285); method in brief: as §1
Bacteroides fragilis [4] = assay: In vitro activity against Bacteroides fragilis (784); method in brief: as §1
Bacteroides fragilis [5] = assay: In vitro activity against Bacteroides fragilis (SFM2906A); method in brief: as §1
Bacteroides fragilis [6] = assay: In vitro activity against Bacteroides fragilis (SFM2975-7); method in brief: as §1
Bacteroides fragilis [7] = assay: In vitro activity against Bacteroides fragilis (UC-2); method in brief: as §1
Hoylesella loescheii = assay: In vitro activity against Bacteroides loescheii (ATCC 15930).; method in brief: as §1
[8] = test system: Bacteroides thetaiotaomicron; assay: In vitro activity against Bacteroides thetaiotaomicron (SFM2975-2); method in brief: as §1
[9] = test system: Bacteroides thetaiotaomicron; assay: In vitro activity against Bacteroides thetaiotaomicron (106); method in brief: as §1
[10] = test system: Bacteroides thetaiotaomicron; assay: In vitro activity against thetaiotaomicron (ATCC 29741)
Method in brief: (§2)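 Anaerobic MICs measured by agar dilution on Wilkins-Chalgren agar.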

Clostridioides difficile [11] = assay: In vitro activity against Clostridium difficile (ATCC 9689)
Clostridium perfringens [12] = assay: In vitro activity against Clostridium perfringens (104AT13124)
Clostridium perfringens [13] = assay: In vitro activity against Clostridium perfringens (SFBC 2026)
Clostridioides difficile [14] = assay: In vitro activity against Clostridium difficile (ATCC 17857)
Thomasclavelia ramosa = assay: In vitro activity against Clostridium ramosum (7); method in brief: as §1
Fusobacterium nucleatum = assay: In vitro activity against Fusobacterium nucleatum (ATCC 25586); method in brief: as §1
Parvimonas micra = assay: In vitro activity against Peptostreptococcus micros (ATCC 33270).; method in brief: as §1
[15] = test system: Peptoniphilus asaccharolyticus; assay: In vitro activity against Peptococcus asaccharolyticus (ATCC 14963).; method in brief: as §1
Finegoldia magna = assay: In vitro activity against Peptococcus magnus (ATCC 29328); method in brief: as §1
Peptostreptococcus = assay: In vitro activity against Peptostreptococcus sp.(TB-11)
Method in brief: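 MIC for anaerobic bacteria, measured on Wilkins-Chalgren agar.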

Veillonella parvula = assay: In vitro activity against Veillonella parvula (ATCC 10790); method in brief: as §2
[16] = test system: Prevotella melaninogenica; assay: In vitro activity against Bacteroides melaninogenicus (ATCC 25845).; method in brief: as §1
[17] = test system: Bacteroides thetaiotaomicron; assay: In vitro activity against Bacteroides thetaiotaomicron (ATCC 29742); method in brief: as §1

With CCC[C@@H]1C[C@@H](C(=O)N[C@@H]([C@H]2O[C@H](SC)[C@H](O)[C@@H](O)[C@H]2O)[C@H](C)Cl)N(C)C1 [CLINDAMYCIN] the MIC (Prevotella bivia) was < 0.015 µg/mL, the MIC (Prevotella disiens) was < 0.015 µg/mL and the MIC (Phocaeicola vulgatus [1]) was < 0.015 µg/mL. The MIC (Phocaeicola vulgatus [2]) was < 0.015 µg/mL, the MIC (Bacteroides fragilis [3]) was 2 µg/mL (≈ 4.71 µM) and the MIC (Bacteroides fragilis [4]) was 1 µg/mL (≈ 2.35 µM). It also gave an MIC (Bacteroides fragilis [5]) of 0.5 µg/mL (≈ 1.18 µM), an MIC (Bacteroides fragilis [6]) of 2 µg/mL (≈ 4.71 µM) and an MIC (Bacteroides fragilis [7]) of 0.5 µg/mL (≈ 1.18 µM). The MIC (Hoylesella loescheii) was 0.5 µg/mL (≈ 1.18 µM), the MIC [8] was 0.5 µg/mL (≈ 1.18 µM) and the MIC [9] was 4 µg/mL (≈ 9.41 µM). The MIC [10] was 8 µg/mL (≈ 18.8 µM), the MIC (Clostridioides difficile [11]) was 4 µg/mL (≈ 9.41 µM) and the MIC (Clostridium perfringens [12]) was 0.03 µg/mL (≈ 0.0706 µM). The MIC (Clostridium perfringens [13]) was 0.25 µg/mL (≈ 0.588 µM), the MIC (Clostridioides difficile [14]) was 8 µg/mL (≈ 18.8 µM) and the MIC (Thomasclavelia ramosa) was 1 µg/mL (≈ 2.35 µM). For the same molecule, the MIC (Fusobacterium nucleatum) was 0.25 µg/mL (≈ 0.588 µM), the MIC (Parvimonas micra) was 0.06 µg/mL (≈ 0.141 µM) and the MIC [15] was 0.06 µg/mL (≈ 0.141 µM). For the same molecule, the MIC (Finegoldia magna) was 1 µg/mL (≈ 2.35 µM), the MIC (Peptostreptococcus) was 0.06 µg/mL (≈ 0.141 µM) and the MIC (Veillonella parvula) was 0.06 µg/mL (≈ 0.141 µM). The MIC [16] was 0.03 µg/mL (≈ 0.0706 µM) and the MIC [17] was 4 µg/mL (≈ 9.41 µM).
